# Reference: ChEMBL document CHEMBL4152239, “Design, synthesis and structure-activity relationship studies of GPR40 agonists containing amide linker” (Eur J Med Chem, 2018)
# The source made the active and inactive calls. The calls are words filed in the database; no cut-off is given here.
# Tests used:
# [1] = target: Free fatty acid receptor 1 (Homo sapiens, UniProt O14842); test: Agonist activity at human GPR40 expressed in HEK293 cells assessed as increase in calcium mobilization by Fluo-8 dye based fluorescence assay; type: functional, cell-based
# Sequence of Free fatty acid receptor 1 (Homo sapiens, UniProt O14842) (O14842 whole entry): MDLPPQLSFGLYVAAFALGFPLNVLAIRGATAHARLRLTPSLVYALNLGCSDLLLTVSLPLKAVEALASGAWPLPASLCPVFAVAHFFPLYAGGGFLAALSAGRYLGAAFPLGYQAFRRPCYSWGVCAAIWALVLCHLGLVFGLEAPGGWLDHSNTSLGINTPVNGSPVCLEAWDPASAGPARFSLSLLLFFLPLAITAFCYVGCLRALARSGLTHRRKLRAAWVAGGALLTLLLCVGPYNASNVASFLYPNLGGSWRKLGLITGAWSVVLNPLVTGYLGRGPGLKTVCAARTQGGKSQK
# [2] = Half life in ICR mouse at 30 mg/kg, po by LC-MS analysis; type: ADME, organism-based; conditions: in vivo
# Method in brief: (§1)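 Male ICR mice, single oral dose of 30mg/kg, n = 3 per compound; vehicle 0.1% Tween-80 in 1% hydropropylcellulose sodium. Plasma sampled over time to derive pharmacokinetic parameters.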
# [3] = Half life in mouse liver microsomes at 0.1 mM in presence of NADPH by LC-MS analysis; type: ADME, microsome
# [4] = AUC (0 to 8 hrs) in ICR mouse at 30 mg/kg, po by LC-MS analysis; type: ADME, organism-based; parameters: dose 30 mg/kg, time < 8 hr, route oral; conditions: in vivo; method in brief: as §1
# [5] = Half life in human liver microsomes at 0.1 mM in presence of NADPH by LC-MS analysis; type: ADME, microsome
# [6] = Tmax in ICR mouse at 30 mg/kg, po by LC-MS analysis; type: ADME, organism-based; conditions: in vivo; method in brief: as §1
# [7] = Efflux ratio of permeability from […] in human Caco2 cells by LC-MS analysis; type: ADME, cell-based; conditions: caco-2
# [8] = Ratio of drug uptake in ICR mouse brain to plasma at 30 mg/kg, po measured at 1 hr by LC-MS analysis; type: ADME, organism-based; conditions: read-out: BPR
# Method in brief: (§2)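 Male ICR mice received 30mg/kg orally, n = 3. Mice were sacrificed at 0.75 h or 1 h depending on compound. Total drug in brain or liver was divided by plasma drug to give the distribution ratio.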
# [9] = target: Free fatty acid receptor 1 (Rattus norvegicus, UniProt Q8K3T4); test: Agonist activity at rat GPR40; type: functional
# Sequence of Free fatty acid receptor 1 (Rattus norvegicus, UniProt Q8K3T4) (Q8K3T4 whole entry): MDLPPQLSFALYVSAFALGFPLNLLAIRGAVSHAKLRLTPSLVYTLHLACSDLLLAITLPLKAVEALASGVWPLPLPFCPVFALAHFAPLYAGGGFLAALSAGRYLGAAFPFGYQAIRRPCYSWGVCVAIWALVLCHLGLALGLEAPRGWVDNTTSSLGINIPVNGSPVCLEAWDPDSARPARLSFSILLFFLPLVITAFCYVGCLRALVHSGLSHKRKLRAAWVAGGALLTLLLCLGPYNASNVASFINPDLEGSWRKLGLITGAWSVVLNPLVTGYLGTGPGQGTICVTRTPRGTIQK
# [10] = Cmax in ICR mouse at 30 mg/kg, po by LC-MS analysis; type: ADME, organism-based; parameters: dose 30 mg/kg, route oral; conditions: in vivo; method in brief: as §1
# [11] = Apparent permeability across apical to basolateral side in human Caco2 cells by LC-MS analysis; type: ADME, cell-based; conditions: caco-2
# [12] = Ratio of drug uptake in ICR mouse liver to plasma at 30 mg/kg, po measured at 1 hr by LC-MS analysis; type: ADME, organism-based; method in brief: as §2
# [13] = target: Free fatty acid receptor 1 (Mus musculus, UniProt Q76JU9); test: Agonist activity at mouse GPR40; type: functional
# Sequence of Free fatty acid receptor 1 (Mus musculus, UniProt Q76JU9) (Q76JU9 whole entry): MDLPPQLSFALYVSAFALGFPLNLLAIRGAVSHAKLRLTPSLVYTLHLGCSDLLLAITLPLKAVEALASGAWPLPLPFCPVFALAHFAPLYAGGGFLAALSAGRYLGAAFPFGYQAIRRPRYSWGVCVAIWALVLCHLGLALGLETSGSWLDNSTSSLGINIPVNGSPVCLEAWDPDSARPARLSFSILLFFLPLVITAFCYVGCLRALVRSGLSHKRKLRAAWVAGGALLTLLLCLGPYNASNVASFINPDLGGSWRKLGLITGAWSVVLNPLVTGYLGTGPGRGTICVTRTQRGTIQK
# [14] = tested on: Mus musculus; test: Antidiabetic activity in ICR mouse assessed as reduction in blood glucose AUC (0 to 120 mins) at 100 mg/kg, po dosed 30 minutes prior to glucose challenge by OGTT; type: functional, organism-based
# Method in brief: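 ICR mice (n=8) received compound orally before an oral glucose load of 2.5 g/kg. […] Comparison was against vehicle control by Student's t-test.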
# [15] = Ratio of drug uptake in rat brain to plasma; type: ADME; conditions: read-out: BPR
# [16] = Ratio of drug uptake in ICR mouse liver to plasma at 30 mg/kg, po measured at 0.75 hrs by LC-MS analysis; type: ADME, organism-based
# Method in brief: (§3)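 Male ICR mice (n = 3) were dosed orally at 30 mg/kg and sacrificed at a set time point. The time point depended on the compound: 0.75 h for some and 1 h for others. Total drug in brain and liver was expressed as a ratio to total plasma drug (brain-to-plasma and liver-to-plasma distribution ratios).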
# [17] = Ratio of drug uptake in ICR mouse brain to plasma at 30 mg/kg, po measured at 0.75 hrs by LC-MS analysis; type: ADME, organism-based; conditions: read-out: BPR; method in brief: as §3
smiles,measurement,setting,value
CC#CC(CC(=O)O)c1ccc(OCc2ccc(C(=O)N3CCc4ccccc4C3)cc2)cc1 (stereo not drawn),EC50,[1],0.106 µM
CC#CC(CC(=O)O)c1ccc(OCc2ccc(C(=O)N3CCN(c4ccc(C(C)(C)C)cc4)CC3)s2)cc1 (stereo not drawn),EC50,[1],0.417 µM
CC#CC(CC(=O)O)c1ccc(OCc2ccc(C(=O)N3CCN(Cc4ccccc4)CC3)s2)cc1 (stereo not drawn),EC50,[1],0.155 µM
CC#C[C@@H](CC(=O)O)c1ccc(OCc2ccc(C(=O)N[C@@H]3CCCc4ccccc43)cc2)cc1,half-life,[2],318 min
same,EC50,[1],0.02 µM
same,half-life at 100 µM,[3],74 min
same,AUC(0-t) at 8 h,[4],80 µg·h/mL
same,half-life at 100 µM,[5],387 min
same,Tmax,[6],72 min
same,Ratio,[7],0.9
same,Kp at 1 h,[8],0.011
same,EC50,[9],0.014 µM
same,Cmax,[10],15.5 µg/mL
same,Papp A→B,[11],188 nm/s
same,Kp at 1 h,[12],0.3
same,EC50,[13],0.023 µM
same,Activity,[14],Active
CC#CC(CC(=O)O)c1ccc(OCc2ccc(C(=O)N3CCc4ccccc4C3)s2)cc1 (stereo not drawn),EC50,[1],0.057 µM
CC#CC(CC(=O)O)c1ccc(OCc2ccc(C(=O)N3CCN(c4ccccc4)CC3)s2)cc1 (stereo not drawn),EC50,[1],0.072 µM
same,half-life at 100 µM,[3],55 min
same,half-life at 100 µM,[5],105 min
CC#CC(CC(=O)O)c1ccc(OCc2ccc(C(=O)N3CCN(c4ccc(C)cc4)CC3)s2)cc1 (stereo not drawn),EC50,[1],0.211 µM
CC#C[C@H](CC(=O)O)c1ccc(OCc2ccc(C(=O)N3CCN(c4ccc(F)cc4)CC3)s2)cc1,EC50,[1],> 5 µM
CC#CC(CC(=O)O)c1ccc(OCc2ccc(C(=O)N3CCN(C)CC3)s2)cc1 (stereo not drawn),EC50,[1],> 5 µM
CC#CC(CC(=O)O)c1ccc(OCc2ccc(C(=O)NC3CCCc4ccccc43)o2)cc1 (stereo not drawn),EC50,[1],0.133 µM
CC#CC(CC(=O)O)c1ccc(OCc2cnc(C(=O)N3CCc4ccccc4C3)s2)cc1 (stereo not drawn),EC50,[1],0.531 µM
O=C(O)CC1COc2cc(OCc3ccc(C(=O)N4CCN(c5ccc(F)cc5)CC4)s3)ccc21 (stereo not drawn),EC50,[1],> 1.67 µM
CC#CC(CC(=O)O)c1ccc(OCc2ccc(C(=O)N3CCN(c4ccc(OC)cc4)CC3)s2)cc1 (stereo not drawn),EC50,[1],0.289 µM
CC#CC(CC(=O)O)c1ccc(OCc2ccc(C(=O)N3CCc4ccccc4C3)o2)cc1 (stereo not drawn),EC50,[1],0.05 µM
CC#CC(CC(=O)O)c1ccc(OCc2ccc(C(=O)N3CCN(c4ccc(Cl)cc4)CC3)s2)cc1 (stereo not drawn),EC50,[1],0.133 µM
Cc1cc(Cl)ccc1-c1cccc(COc2ccc([C@H](CC(=O)O)c3nccn3C)cc2)c1,Kp,[15],0.04
CC#C[C@@H](CC(=O)O)c1ccc(OCc2ccc(C(=O)N3CCN(c4ccc(F)cc4)CC3)s2)cc1,half-life,[2],228 min
same,EC50,[1],0.047 µM
same,half-life at 100 µM,[3],120 min
same,AUC(0-t) at 8 h,[4],28.4 µg·h/mL
same,half-life at 100 µM,[5],64 min
same,Tmax,[6],48 min
same,Ratio,[7],0.8
same,Kp at 1 h,[8],0.018
same,EC50,[9],0.025 µM
same,Cmax,[10],13.3 µg/mL
same,Papp A→B,[11],206 nm/s
same,Kp at 1 h,[12],15.1
same,EC50,[13],0.031 µM
CC#CC(CC(=O)O)c1ccc(OCc2cnc(C(=O)N3CCN(c4ccc(F)cc4)CC3)s2)cc1 (stereo not drawn),EC50,[1],0.203 µM
CC#CC(CC(=O)O)c1ccc(OCc2ccc(C(=O)NC3CCCc4ccccc43)cc2)cc1 (stereo not drawn),EC50,[1],0.042 µM
CC#CC(CC(=O)O)c1ccc(OCc2ccc(C(=O)N3CCC4(C=Cc5ccccc54)CC3)cc2)cc1 (stereo not drawn),EC50,[1],0.179 µM
same,half-life at 100 µM,[3],6 min
same,half-life at 100 µM,[5],9 min
same,Ratio,[7],0.3
same,Papp A→B,[11],109 nm/s
CC#CC(CC(=O)O)c1ccc(OCc2ccc(C(=O)N3CCN(c4ccc(F)cc4)CC3)cc2)cc1 (stereo not drawn),EC50,[1],0.114 µM
CC#CC(CC(=O)O)c1ccc(OCc2ccc(C(=O)NC3CCCc4ccccc43)s2)cc1 (stereo not drawn),EC50,[1],0.109 µM
CC#CC(CC(=O)O)c1ccc(OCc2ccc(C(=O)N3CCN(c4ccc(F)cc4)CC3)s2)cc1 (stereo not drawn),EC50,[1],0.054 µM
Cc1nc(-c2ccc(C(F)(F)F)cc2)sc1COc1ccc([C@H](CC(=O)O)c2ccon2)cc1,Kp,[15],0.02
CC#CC(CC(=O)O)c1ccc(OCc2ccc(C(=O)N3CCN(c4cccc(F)c4)CC3)s2)cc1 (stereo not drawn),EC50,[1],0.097 µM
CC#CC(CC(=O)O)c1ccc(OCc2ccc(C(=O)N3CCN(c4cccnc4)CC3)s2)cc1 (stereo not drawn),EC50,[1],1.14 µM
CC#CC(CC(=O)O)c1ccc(OCc2ccc(C(=O)N3CCC4(C=Cc5ccccc54)CC3)s2)cc1 (stereo not drawn),EC50,[1],0.172 µM
same,half-life at 100 µM,[3],7 min
same,half-life at 100 µM,[5],25 min
same,Ratio,[7],0.3
same,Papp A→B,[11],193 nm/s
CC#CC(CC(=O)O)c1ccc(OCc2ccc(C(=O)N3CCN(c4ccc([N+](=O)[O-])cc4)CC3)s2)cc1 (stereo not drawn),EC50,[1],0.231 µM
CC#C[C@@H](CC(=O)O)c1ccc(OCc2ccc(C(=O)N[C@H]3CCCc4ccccc43)cc2)cc1,half-life,[2],180 min
same,EC50,[1],0.039 µM
same,half-life at 100 µM,[3],27 min
same,AUC(0-t) at 8 h,[4],3.76 µg·h/mL
same,half-life at 100 µM,[5],214 min
same,Tmax,[6],15 min
same,Ratio,[7],1.2
same,Kp at 0.75 h,[16],0.9
same,Kp at 0.75 h,[17],0.006
same,EC50,[9],0.028 µM
same,Cmax,[10],3.77 µg/mL
same,Papp A→B,[11],152 nm/s
same,EC50,[13],0.042 µM
O=C(O)CCc1ccc(OCc2ccc(C(=O)N3CCN(c4ccc(F)cc4)CC3)s2)cc1,EC50,[1],0.61 µM
CC#CC(CC(=O)O)c1ccc(OCc2ccc(C(=O)N3CCN(c4cccc([N+](=O)[O-])c4)CC3)s2)cc1 (stereo not drawn),EC50,[1],0.187 µM
CC#C[C@@H](CC(=O)O)c1ccc(OCc2ccc(CN3CCC4(C=Cc5ccccc54)CC3)cc2)cc1 [LY2881835],half-life,[2],78 min
same,EC50,[1],0.134 µM
same,half-life at 100 µM,[3],2 min
same,AUC(0-t) at 8 h,[4],5.15 µg·h/mL
same,half-life at 100 µM,[5],18 min
same,Tmax,[6],42 min
same,Ratio,[7],0.4
same,Kp at 0.75 h,[16],2.5
same,Kp at 0.75 h,[17],0.14
same,Cmax,[10],2.85 µg/mL
same,Papp A→B,[11],150 nm/s
CC#CC(CC(=O)O)c1ccc(OCc2ccc(C(=O)N3CCN(C4CCCCC4)CC3)s2)cc1 (stereo not drawn),EC50,[1],0.82 µM
CC#CC(CC(=O)O)c1ccc(OCc2ccc(C(=O)N3CCCc4ccccc43)s2)cc1 (stereo not drawn),EC50,[1],0.08 µM
CC#CC(CC(=O)O)c1ccc(OCc2ccc(C(=O)N3CCN(c4ccncc4)CC3)s2)cc1 (stereo not drawn),EC50,[1],> 5 µM
CC#CC(CC(=O)O)c1ccc(OCc2ccc(C(=O)N3CCN(c4ccccn4)CC3)s2)cc1 (stereo not drawn),EC50,[1],0.138 µM
CC#CC(CC(=O)O)c1ccc(OCc2ccc(C(=O)N3CCN(c4ccccc4[N+](=O)[O-])CC3)s2)cc1 (stereo not drawn),EC50,[1],0.094 µM
O=C(O)CC(c1ccc(OCc2ccc(C(=O)N3CCN(c4ccc(F)cc4)CC3)s2)cc1)C1CC1 (stereo not drawn),EC50,[1],> 1.67 µM
CC#CC(CC(=O)O)c1ccc(OCc2ccc(C(=O)N3CCN(c4ccc(F)cc4)CC3)o2)cc1 (stereo not drawn),EC50,[1],0.308 µM
CC#CC(CC(=O)O)c1ccc(OCc2cnc(C(=O)NC3CCCc4ccccc43)s2)cc1 (stereo not drawn),EC50,[1],0.144 µM
CC#CC(CC(=O)O)c1ccc(OCc2ccc(C(=O)N3CCN(c4ccccc4F)CC3)s2)cc1 (stereo not drawn),EC50,[1],0.113 µM
